The structures appear in SMILES notation.

Format in all cases: functional, tissue-based
The target in assay [1] is Histamine H1 receptor (Cavia porcellus) (UniProt P31389). Nature of the assay: Antagonist activity at histamine H1 receptor in Dunkin-Hartley guinea pig ileum assessed as inhibition of histamine-induced contractions at 10 umol/L. The settings on record: at 10 µM. In short, it runs like this:
(§1)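 Ileum segments (2 cm) were taken from stunned animals and mounted in an organ bath under 1 g initial load. The bath held Tyrode's solution at 37 °C, continuously oxygenated. After 20 min stabilization, noncumulative submaximal histamine stimuli were given. Isometric contractions were recorded without compound and after 3-5 min incubation with compound.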

Assay [2] shares this target. Briefly: Antagonist activity at histamine H1 receptor in Dunkin-Hartley guinea pig ileum assessed as inhibition of histamine-induced contractions at 30 umol/L. As to conditions: at 30 µM. Put shortly: as §1
For assay [3] the target is unchanged. Briefly: Antagonist activity at histamine H1 receptor in Dunkin-Hartley guinea pig ileum assessed as inhibition of histamine-induced contractions at 3 umol/L. The settings on record: at 3 µM. Put shortly: as §1

Chain of Histamine H1 receptor (Cavia porcellus) (P31389 whole entry): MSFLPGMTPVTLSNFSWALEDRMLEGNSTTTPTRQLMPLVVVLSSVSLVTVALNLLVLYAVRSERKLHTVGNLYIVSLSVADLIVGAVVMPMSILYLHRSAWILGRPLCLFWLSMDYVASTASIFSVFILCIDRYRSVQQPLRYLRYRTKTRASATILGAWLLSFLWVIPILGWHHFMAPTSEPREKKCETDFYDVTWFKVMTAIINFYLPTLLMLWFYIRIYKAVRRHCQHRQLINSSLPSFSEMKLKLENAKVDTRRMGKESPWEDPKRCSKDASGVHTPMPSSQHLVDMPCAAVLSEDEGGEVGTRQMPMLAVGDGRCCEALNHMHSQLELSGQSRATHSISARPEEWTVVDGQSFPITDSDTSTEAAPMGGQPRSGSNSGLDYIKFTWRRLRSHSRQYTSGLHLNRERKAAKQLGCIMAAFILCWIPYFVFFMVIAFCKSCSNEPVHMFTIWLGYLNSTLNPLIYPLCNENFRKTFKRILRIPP

By inhibition is commonly meant the percentage by which the read-out fell short of the control. With `COc1cc(/C=C2\OC(=O)C=C2CN2CCC(=C3c4ccc(Cl)cc4CCc4cccnc43)CC2)ccc1O`, the inhibition in assay [1] was determined as 42.5%; in assay [2] it was 62.6%; in assay [3], 4.67%.
Consider `Clc1ccc2c(c1)CCc1cccnc1C2=C1CCNCC1`, for which the inhibition in assay [1] was 77.7%; in assay [2] it was 80.4%; in assay [3], 47.4%.
For the compound `CN(C)c1ccc(/C=C2\OC(=O)C=C2CN2CCC(=C3c4ccc(Cl)cc4CCc4cccnc43)CC2)cc1`, the inhibition in assay [1] came out at 77.6%; in assay [2] it was 82.3%; in assay [3], 61.6%.
On to `O=C1C=C(CN2CCC(=C3c4ccc(Cl)cc4CCc4cccnc43)CC2)CO1`, for which the inhibition in assay [1] was 79%; in assay [2], 94.8%; in assay [3], 33.4%.
`O=C1C=C(CN2CCC(=C3c4ccc(Cl)cc4CCc4cccnc43)CC2)/C(=C/c2ccc(F)cc2)O1`: the inhibition was determined as 19% in assay [1], 30.6% in assay [2] and 6.99% in assay [3].
In the same order, the values of `COc1ccccc1/C=C1\OC(=O)C=C1CN1CCC(=C2c3ccc(Cl)cc3CCc3cccnc32)CC1` are 59.2%, 87.8% and 29.4%.
In the case of `CCOC(=O)N1CCC(=C2c3ccc(Cl)cc3CCc3cccnc32)CC1`, the results for the inhibition in assay [1], in assay [2] and in assay [3] were 33.4%, 64.7% and 15.7%, respectively.
`O=C1C=C(CN2CCC(=C3c4ccc(Cl)cc4CCc4cccnc43)CC2)/C(=C/c2ccc(O)cc2)O1`: the inhibition worked out at 41% in assay [1], 65.6% in assay [2] and 3.54% in assay [3].
Regarding `O=C1C=C(CN2CCC(=C3c4ccc(Cl)cc4CCc4cccnc43)CC2)/C(=C/c2ccc(Cl)cc2)O1`, the inhibition in assay [1] is 51.3%; in assay [2] it was 66.7%; in assay [3] it was 37%.
Consider `COc1cc(/C=C2\OC(=O)C=C2CN2CCC(=C3c4ccc(Cl)cc4CCc4cccnc43)CC2)cc(OC)c1OC`, for which the inhibition in assay [1] came out at 32.9%; in assay [2] it was 52.8%; in assay [3] it was 4.23%.
As to `O=C1C=C(CN2CCC(=C3c4ccc(Cl)cc4CCc4cccnc43)CC2)C(C(O)c2ccccc2)O1` (configuration not stated), in assay [3], the inhibition was found to be 42.7%.
On to `CS(=O)(=O)c1ccc(/C=C2\OC(=O)C=C2CN2CCC(=C3c4ccc(Cl)cc4CCc4cccnc43)CC2)cc1`, for which the inhibition in assay [1] worked out at 50.4%; in assay [2], 71.9%; in assay [3], 12.4%.
Consider `COc1ccccc1C(O)C1OC(=O)C=C1CN1CCC(=C2c3ccc(Cl)cc3CCc3cccnc32)CC1` (configuration not stated), for which the figures for the inhibition in assay [1], in assay [2] and in assay [3] were 61.5%, 74.1% and 40.8%, respectively.

Values taken from ChEMBL document CHEMBL1156917, “Stereoselective synthesis of desloratadine derivatives as antagonist of histamine” (Bioorg Med Chem, 2010).
